The text below walks through data of ChEMBL document CHEMBL4000160, “Wasabisides A-E, Lignan Glycosides from the Roots of Wasabia japonica” (J Nat Prod, 2016).

Molecules are shown by their SMILES.

For one data set, the system named is A549. The data set is described as follows: Cytotoxicity against human A549 cells after 48 hrs by SRB assay. It counts as functional, cell-based. Conditions: A549, 48 h. The method in brief:
(§1)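 Human tumor lines from ATCC, maintained at Korea Research Institute of Chemical Technology; cytotoxicity determined by sulforhodamine B (SRB) method, reported as IC50.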

Another data set concerns SK-MEL-2. The data set is described as follows: Cytotoxicity against human SK-MEL-2 cells after 48 hrs by SRB assay. To be noted: SK-MEL-2, 48 h. It counts as functional, cell-based. Put shortly:
as §1

The test system of another data set is BT-549. The data set is described as follows: Cytotoxicity against human BT549 cells after 48 hrs by SRB assay. Type of data set: functional, cell-based. Conditions: BT-549, 48 h. The method in brief: as §1
A general note: The SRB assay estimates cell density from bound dye.

The next data set relates to SK-OV-3. The data set is described as follows: Cytotoxicity against human SKOV3 cells after 48 hrs by SRB assay. It counts as functional, cell-based. Conditions: SK-OV-3, 48 h. The method in brief:
as §1

The nature of data set [1]: Cytotoxicity against rat C6 cells assessed as cell viability at 20 uM by MTT assay relative to control. Type of data set: cell-based. Conditions: read-out: Activity. The method in brief:
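C6 glioma cells seeded 1 × 10^5 cells/well, treated 24 h later in serum-free DMEM with 20 μM compound for 24 h; viability by MTT assay, expressed as % of untreated control. Mean ± SD of three independent experiments.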
(In general: Formazan colour is commonly taken as a measure of viable cells.)

The subject of another data set is BV-2. The data set is described as follows: Antineuroinflammatory activity in mouse BV2 cells assessed as inhibition of LPS-induced nitric oxide production after 24 hrs by Griess assay. Type of data set: functional, cell-based. To be noted: BV-2, 24 h. The method in brief:
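BV2 microglia seeded at 4 × 10^4 cells/well, exposed with or without graded compound concentrations, stimulated with LPS 100 ng/mL for 24 h. Nitrite in medium measured by mixing supernatant 1:1 with Griess reagent (0.1% N-1-naphthylethylenediamine, 1% sulfanilamide, 5% phosphoric acid), absorbance read at 570 nm after 10 min against sodium nitrite standard curve. NG-monomethyl-L-arginine positive control.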

The next data set deals with C6. The data set is described as follows: Induction of nerve growth factor secretion in rat C6 cells at 20 uM after 24 hrs by ELISA relative to control. It counts as functional. Put shortly:
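C6 glioma cells (Korean Cell Line Bank) seeded 1 × 10^5 cells/well; after 24 h switched to serum-free DMEM with 20 μM compound for 24 h. NGF in conditioned medium quantified by ELISA, given as % of untreated control (100%). 6-Shogaol positive control; mean ± SD of three independent experiments.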

In the case of `COc1cc(C[C@@H]2C(=O)OC[C@H]2[C@@H](O)c2cc(OC)c(O[C@@H]3O[C@H](CO)[C@@H](O)[C@H](O)[C@H]3O)c(OC)c2)ccc1O`, the IC50 in the data set with A549 was above 10 µM; in the data set with SK-MEL-2, above 10 µM; in the data set on BT-549, above 10 µM; with SK-OV-3 it was above 10 µM; in the data set on BV-2, above 50 µM. Moreover, the viability at 20 µM in data set [1] is 102%. Besides, the Activity with C6 came to 99.4%.
As to `COc1cc(C[C@@H]2C(=O)OC[C@H]2[C@@H](O)c2ccc(O[C@@H]3O[C@H](CO)[C@@H](O)[C@H](O)[C@H]3O)c(OC)c2)ccc1O`, the IC50 is above 10 µM in the data set on A549; above 10 µM in the data set with SK-MEL-2; above 10 µM in the data set with BT-549; above 10 µM in the data set with SK-OV-3; above 50 µM in the data set with BV-2. The viability at 20 µM in data set [1] was found to be 98.2%. The Activity in the data set on C6 stood at 103.3%.
On to `COc1cc(C[C@H]2C(=O)OC[C@@H]2C(=O)c2ccc(O[C@@H]3O[C@H](CO)[C@@H](O)[C@H](O)[C@H]3O)c(OC)c2)ccc1O`, for which the IC50 is above 10 µM in the data set on A549; above 10 µM in the data set on SK-MEL-2; above 10 µM in the data set with BT-549; above 10 µM with SK-OV-3; above 50 µM with BV-2. Moreover, in data set [1], the viability at 20 µM worked out at 101%. In addition, the Activity in the data set on C6 is on record as 122.1%.
`COc1cc([C@H](O)[C@@H]2COC(=O)[C@H]2Cc2ccc(O[C@@H]3O[C@H](CO)[C@@H](O)[C@H](O)[C@H]3O)c(OC)c2)ccc1O`: the IC50 was above 10 µM in the data set with A549; above 10 µM in the data set on SK-MEL-2; above 10 µM in the data set with BT-549; above 10 µM in the data set with SK-OV-3; above 50 µM with BV-2. In addition, the viability at 20 µM in data set [1] turned out to be 102%. Also, the Activity in the data set with C6 was 104.3%.
`COc1cc(C[C@@H]2C(=O)OC[C@H]2[C@@H](O[C@@H]2O[C@H](CO)[C@@H](O)[C@H](O)[C@H]2O)c2ccc(O)c(OC)c2)ccc1O`: the IC50 with A549 is above 10 µM; in the data set with SK-MEL-2, above 10 µM; with BT-549, above 10 µM; in the data set with SK-OV-3 it was above 10 µM; in the data set on BV-2, above 50 µM. For the same compound, the viability at 20 µM in data set [1] is 100%. This compound displayed an Activity in the data set with C6 of 150.7%.
Consider `O=C(O)c1ccccc1` [BENZOIC ACID], for which the IC50 is above 10 µM with A549; above 10 µM in the data set on SK-MEL-2; above 10 µM in the data set on BT-549; above 10 µM in the data set on SK-OV-3; above 50 µM with BV-2. Besides, the viability at 20 µM in data set [1] is 96.4%. Also, the Activity with C6 turned out to be 114.5%.
`O=C(O)/C=C/c1ccc(O)cc1` [COUMARIC ACID]: the IC50 is above 10 µM with A549; above 10 µM with SK-MEL-2; 10 µM in the data set with BT-549; above 10 µM with SK-OV-3; above 50 µM with BV-2. Further, the viability at 20 µM in data set [1] is 198%. This compound also displayed an Activity in the data set on C6 of 129.2%.
Take `COc1cc(/C=C/C(=O)O)ccc1O` [FERULATE]: the IC50 in the data set with A549 was above 10 µM; in the data set with SK-MEL-2, above 10 µM; in the data set with BT-549, above 10 µM; in the data set on SK-OV-3, above 10 µM; in the data set on BV-2, above 50 µM. For the same compound, in data set [1], the viability at 20 µM amounted to 95%. In addition, the Activity in the data set on C6 stood at 110.7%.
Consider `CCCCC/C=C/C(=O)CCc1ccc(O)c(OC)c1` [SHOGAOL], for which the viability at 20 µM in data set [1] was found to be 115%. In addition, the Activity in the data set with C6 is on record as 165.7%.
Turning to `COc1cc(C(=O)O)cc(OC)c1O` [SYRINGIC ACID], the IC50 in the data set with A549 was above 10 µM; in the data set on SK-MEL-2 it was above 10 µM; in the data set on BT-549, above 10 µM; in the data set on SK-OV-3, above 10 µM; in the data set with BV-2, above 50 µM. Moreover, the viability at 20 µM in data set [1] amounted to 95.9%. Besides, the Activity with C6 amounted to 125.5%.
For the compound `CNC(=N)NCCC[C@H](N)C(=O)O` [TILARGININE], the IC50 in the data set on BV-2 is 17.6 µM.

The IC50 is the concentration at which inhibition is half-maximal.
